Screening results deposited in PubChem BioAssay by Johns Hopkins Ion Channel Center.
An excerpt weighted towards active compounds, which were near 2.3% of everything screened.
TRPC4 agonist = TRPC4 (mouse) channel activation; Q9QUQ5; HEK293 TRPC4beta/mu-opioid, Fluo4 calcium fluorescence; hits give high values; B-score at 10 µM; actives 0.49% (n = 310,000); AID 2237;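 active = B-score above 5 SD of library B-scores, and initial fluorescence ratio not above library mean plus 5 SD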;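 note: positive B-score marks a calcium rise read as TRPC4 activation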
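system = HEK293 cells stably co-expressing mouse TRPC4beta and mu-opioid receptor | schedule = Fluo4 dye loading 45 min at room temperature, 110 s recording | measure = B-scored integrated calcium fluorescence ratio | signal = Fluo4 calcium-sensitive dye fluorescence, kinetic, 1 Hz baseline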
TRPC6 activator = activates the mouse TRPC6 cation channel. HEK293-TRPC6 membrane potential dye fluorescence; hits give high values. B-score at 10 µM. actives 0.13% (n = 310,000). AID 2550;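 active = B-score of the integrated fluorescence ratio above library mean plus 3 SD, and starting fluorescence ratio within library mean plus 5 SD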;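 note: higher score means more depolarization so channel activation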
Target sequence (Q61143 whole entry, looked up): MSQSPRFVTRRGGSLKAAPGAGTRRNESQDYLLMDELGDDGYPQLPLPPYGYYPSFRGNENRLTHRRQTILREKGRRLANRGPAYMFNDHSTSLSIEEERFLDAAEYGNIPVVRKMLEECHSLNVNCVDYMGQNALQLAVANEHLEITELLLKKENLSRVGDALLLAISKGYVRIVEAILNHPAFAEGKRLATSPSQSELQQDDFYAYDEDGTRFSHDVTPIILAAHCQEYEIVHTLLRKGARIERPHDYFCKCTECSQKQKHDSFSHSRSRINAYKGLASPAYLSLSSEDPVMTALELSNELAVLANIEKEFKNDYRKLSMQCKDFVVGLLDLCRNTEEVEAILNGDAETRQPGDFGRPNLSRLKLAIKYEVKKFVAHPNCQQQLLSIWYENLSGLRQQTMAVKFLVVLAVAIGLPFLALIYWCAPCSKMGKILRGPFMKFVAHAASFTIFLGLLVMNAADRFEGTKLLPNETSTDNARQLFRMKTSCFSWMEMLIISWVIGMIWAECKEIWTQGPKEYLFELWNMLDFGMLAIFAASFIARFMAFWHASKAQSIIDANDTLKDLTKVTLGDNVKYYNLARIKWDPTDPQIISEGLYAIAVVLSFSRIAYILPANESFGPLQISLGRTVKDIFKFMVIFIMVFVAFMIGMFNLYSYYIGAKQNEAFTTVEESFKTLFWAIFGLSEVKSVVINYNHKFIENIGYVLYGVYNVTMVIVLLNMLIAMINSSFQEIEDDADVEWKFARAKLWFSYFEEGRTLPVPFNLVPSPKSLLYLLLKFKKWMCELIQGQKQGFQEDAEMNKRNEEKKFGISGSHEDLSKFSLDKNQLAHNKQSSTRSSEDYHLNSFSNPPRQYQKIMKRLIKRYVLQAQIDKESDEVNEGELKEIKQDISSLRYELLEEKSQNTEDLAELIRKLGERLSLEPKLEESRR
TRPC6 inh = inhibitors of mouse TRPC6 channel; Q61143; HEK293-TRPC6, membrane potential dye, ACh-evoked depolarization; hits give low values; B-score at 10 µM; actives 1.1% (n = 310,000);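 active = B-score under library mean minus 3 SD, initial fluorescence not abnormally high, positive integrated signal ratio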;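 note: B-score derived from integrated fluorescence ratio over the kinetic read; more negative B-score means stronger inhibition of depolarization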
TRPC4 PAM = TRPC4 (mouse) allosteric potentiation | Q9QUQ5 | HEK293 TRPC4beta/mu-opioid, DAMGO EC20, Fluo-4 Ca2+ flux; hits give high values | B-score at 10 µM | actives 0.42% (n = 310,000) | AID 2227;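 active = B-score of calcium response area above 5 SD of library B-scores, with initial fluorescence ratio within 5 SD of library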;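 note: B-score of integrated fluorescence ratio over time as area under calcium response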
TRPC4 block = inhibitors of mouse TRPC4 channel; Q9QUQ5; HEK293 TRPC4beta/mu-opioid, DAMGO-evoked Fluo4 calcium flux; hits give low values; B-score at 10 µM; actives 0.39% (n = 300,000);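 active = B-score over 3 SD under the library average, no early fluorescence shift, positive overall ratio signal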
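Assay system: Stable TRPC4beta/mu-opioid receptor HEK293 cells | Reagent: DAMGO in two steps, submaximal then maximal | Compound dosing: Single concentration per test compound | Signal: Fluo4 Ca2+ flux fluorescence | Evaluation: Per-well B score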
TRPC4 sel inh 2 = second check of whether TRPC6 inhibitors also affect mouse TRPC4; AID 2776; HEK293 TRPC4/MOR, membrane potential dye fluorescence; channel activated by saturating DAMGO dose; inhibition, % at 10 µM; shares compounds with TRPC6 inh; actives 42% (n = 920);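 active = compounds whose fluorescence signal differed from control wells by over 3 SD, either direction, in both duplicate plates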
TRPC4 spec = tests whether TRPC6 inhibitors also affect mouse TRPC4; shares compounds with TRPC6 inh; actives 61% (n = 920); activity change, negative = inhibition, % at 10 µM; HEK293 TRPC4/mu-opioid, membrane potential fluorescence; AID 2777;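 active = rise or fall in signal beyond 3 SD of buffer-only wells in both replicate plates, either sign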;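 note: integrated kinetic ratio of fluorescence range over baseline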
HEK293 MPD ctr 2-1 = second counter-screen for TRPC6 inhibitors: parental HEK293 cells; signal change vs control, % at 10 µM; parental HEK293 membrane potential dye fluorescence; maximal acetylcholine challenge after compound addition; AID 2779; actives 31% (n = 920); shares compounds with TRPC6 inh;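 active = membrane potential signal moving either way by over 3 SD of the maximum-effect control, in both duplicate plates, meaning non-specific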
HEK293 MPD ctr-1 = checks TRPC6 inhibitor effects in parental HEK293 cells; shares compounds with TRPC6 inh; parental HEK293 membrane potential dye fluorescence; membrane potential signal change, % at 10 µM; actives 60% (n = 920);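 active = membrane potential signal shifting up or down by more than 3 SD of buffer-only wells, on both duplicate plates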
HEK293 MPD ctr-2 = parental HEK293 nonspecific activity of TRPC6 modulators; shares compounds with TRPC6 inh; membrane potential dye fluorescence; membrane potential signal change, % at 10 µM; actives 51% (n = 2,400); AID 488924;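 active = membrane potential signal moves up or down beyond 5 SD from buffer-only wells, on both duplicate plates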
HEK293 MPD ctr 2-2 = parental HEK293 nonspecific activity of TRPC6 modulators, second screen; shares compounds with TRPC6 inh; AID 488926; actives 14% (n = 2,400); membrane potential dye fluorescence; after compound, maximal acetylcholine stimulation; inhibition, % at 10 µM;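 active = membrane potential signal drops by more than 5 SD from the mean control signal, in both duplicate plates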;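 note: plate controls were acetylcholine ECmax control wells for no effect and buffer only wells for full effect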
TRPC4/MOR mod = tests whether TRPC6 modulators also affect mouse TRPC4. actives 69% (n = 2,400). percent change from control (negative = decrease, positive = increase), % at 10 µM. HEK293 TRPC4/mu-opioid, membrane potential fluorescence. AID 488927. shares compounds with TRPC6 inh;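 active = membrane potential signal moved up or down beyond 5 SD of buffer control wells, in both duplicate plates, actives on both sides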;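 note: plate controls were assay buffer wells for no effect and DAMGO maximal-effect wells for full effect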
TRPC4 ctr inh 2 = mouse TRPC4 off-target activity of TRPC6 modulators, second screen; AID 488928; actives 55% (n = 2,400); inhibition, % at 10 µM; HEK293 TRPC4/mu-opioid, membrane potential dye fluorescence; stimulated with maximal-effect DAMGO; shares compounds with TRPC6 inh;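 active = drop in membrane potential signal beyond 5 SD of the control wells in both duplicate plates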;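 note: TRPC4 counter screen for TRPC6 hits run under conditions tuned for TRPC6 not TRPC4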
TRPC6 inh conf = confirmation of mouse TRPC6 inhibitors; shares compounds with TRPC6 inh; HEK293-TRPC6, membrane potential dye, ACh-evoked depolarization; inhibition, % at 10 µM; actives 43% (n = 3,300); AID 488960;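 active = fluorescence ratio falls more than 5 SD below the full-stimulation control mean, in both duplicate runs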;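 note: integrated fluorescence ratio of peak minus minimum over baseline after agonist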
TRPC6 act conf = confirmation of mouse TRPC6 activators | shares compounds with TRPC6 inh | actives 11% (n = 2,800) | activation, % at 10 µM | HEK293-TRPC6 membrane potential dye fluorescence, FDSS | AID 488961;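 active = ratio signal rise beyond 5 SD above unstimulated control wells' mean, seen in both duplicate runs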;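 note: plate controls were buffer EC0 wells for no effect and acetylcholine ECmax response for full effect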
The depositor's hits bear a star.

How did COCCNC(=S)N1CCCN(c2nc3cc(C)ccc3cc2C#N)CC1 do in these assays?
TRPC4 agonist: inactive; TRPC6 activator: 12.1*; TRPC6 inh: inactive; TRPC4 PAM: inactive; TRPC4 block: inactive; HEK293 MPD ctr-2: inactive; HEK293 MPD ctr 2-2: inactive; TRPC4/MOR mod: inactive; TRPC4 ctr inh 2: 33.5%*; TRPC6 act conf: 136.0%*

How did C[C@@H](C(=O)N[C@@H](Cc1ccccc1)C(=O)O)n1nnc2ccccc2c1=O do in these assays?
TRPC4 agonist: inactive; TRPC6 activator: inactive; TRPC6 inh: inactive; TRPC4 PAM: inactive; TRPC4 block: inactive

What do the screens show for `O=C(Nc1cccc(S(=O)(=O)N2CCCCC2)c1)c1c2c(nc3ccccc13)CCN(Cc1ccccc1)C2`?
TRPC4 agonist: inactive; TRPC6 activator: inactive; TRPC6 inh: -5.35*; TRPC4 PAM: inactive; TRPC4 block: inactive; HEK293 MPD ctr-2: inactive; HEK293 MPD ctr 2-2: inactive; TRPC4/MOR mod: inactive; TRPC4 ctr inh 2: inactive; TRPC6 inh conf: inactive; TRPC6 act conf: inactive

Results for O=C(CC1C(=O)NCCN1CC1CCCCC1)NCc1ccc(F)cc1 (stereo not drawn) ?
TRPC4 agonist: inactive; TRPC6 activator: inactive; TRPC6 inh: inactive; TRPC4 PAM: inactive; TRPC4 block: inactive

How did CC1CCN(Cc2c(C(=O)N/N=C/c3cc(Cl)ccc3O)nnn2-c2nonc2N)CC1 do in these assays?
TRPC4 agonist: inactive; TRPC6 activator: inactive; TRPC6 inh: -5.52*; TRPC4 PAM: inactive; TRPC4 block: inactive; HEK293 MPD ctr-2: inactive; HEK293 MPD ctr 2-2: inactive; TRPC4/MOR mod: inactive; TRPC4 ctr inh 2: inactive; TRPC6 inh conf: inactive; TRPC6 act conf: inactive

What do the screens show for `COc1ccc(S(=O)(=O)N2CCN(C(=O)c3cccc(Cl)c3)CC2)cc1`?
TRPC4 agonist: inactive; TRPC6 activator: inactive; TRPC6 inh: -5.6*; TRPC4 PAM: inactive; TRPC4 block: inactive; HEK293 MPD ctr-2: inactive; HEK293 MPD ctr 2-2: inactive; TRPC4/MOR mod: 11.5%*; TRPC4 ctr inh 2: inactive; TRPC6 inh conf: 56.0%*

How did O=S(=O)(NCc1ccccn1)c1ccc2ccccc2c1 do in these assays?
TRPC4 agonist: inactive; TRPC6 activator: inactive; TRPC6 inh: inactive; TRPC4 PAM: inactive; TRPC4 block: inactive

How did CC(=O)Nc1ccc(NC(=O)CS(=O)(=O)c2cn(CC(=O)N3CCC(C)CC3)c3ccccc23)cc1 do in these assays?
TRPC4 agonist: inactive; TRPC6 activator: inactive; TRPC6 inh: inactive; TRPC4 PAM: inactive; TRPC4 block: inactive

Results for O=C(Nc1cccc(NC(=O)c2ccc(Br)o2)n1)c1ccc(Br)o1 ?
TRPC4 agonist: inactive; TRPC6 activator: inactive; TRPC6 inh: -6.32*; TRPC4 PAM: inactive; TRPC4 block: inactive; HEK293 MPD ctr-2: inactive; HEK293 MPD ctr 2-2: inactive; TRPC4/MOR mod: inactive; TRPC4 ctr inh 2: inactive; TRPC6 inh conf: inactive; TRPC6 act conf: inactive

What do the screens show for `Cc1ccc(C)c(NC(=O)C(NCC(C)(C)N2CCOCC2)c2ccccc2)c1` (stereo not drawn)?
TRPC4 agonist: inactive; TRPC6 activator: inactive; TRPC6 inh: -6.74*; TRPC4 PAM: inactive; TRPC4 block: inactive; TRPC4 sel inh 2: inactive; TRPC4 spec: 5.2%*; HEK293 MPD ctr 2-1: inactive; HEK293 MPD ctr-1: 7.3%*; TRPC6 inh conf: inactive

What do the screens show for `Cn1c(=O)n(C)c2cc([N+](=O)[O-])c(N3CCN(CCO)CC3)cc21`?
TRPC4 agonist: inactive; TRPC6 activator: inactive; TRPC6 inh: -6.8*; TRPC4 PAM: inactive; TRPC4 block: inactive; HEK293 MPD ctr-2: -370.0%*; HEK293 MPD ctr 2-2: 70.0%*; TRPC4/MOR mod: -49.5%*; TRPC4 ctr inh 2: 42.0%*; TRPC6 inh conf: 44.5%*; TRPC6 act conf: inactive

What do the screens show for `Cc1cc(N(CCO)CCO)ccc1N=Nc1cc(F)ccc1F`?
TRPC4 agonist: inactive; TRPC6 activator: inactive; TRPC6 inh: -7.02*; TRPC4 PAM: inactive; TRPC4 block: inactive; TRPC4 sel inh 2: 62.5%*; TRPC4 spec: -21.8%*; HEK293 MPD ctr 2-1: inactive; HEK293 MPD ctr-1: -454.0%*; TRPC6 inh conf: 62.9%*; TRPC6 act conf: inactive

What do the screens show for `Cc1cc(=O)oc2c3c4c(cc12)OCCN4CCC3`?
TRPC4 agonist: inactive; TRPC6 activator: inactive; TRPC6 inh: inactive; TRPC4 PAM: inactive; TRPC4 block: inactive

How did CCn1cc(CN2CCC(C(=O)Nc3ccc(Oc4ccccc4)nc3)CC2)cn1 do in these assays?
TRPC4 agonist: inactive; TRPC6 activator: inactive; TRPC6 inh: inactive; TRPC4 PAM: inactive; TRPC4 block: inactive

What do the screens show for `Cc1ccc(C)c(Nc2nc(N)c3ccccc3n2)c1`?
TRPC4 agonist: inactive; TRPC6 activator: inactive; TRPC6 inh: -15.9*; TRPC4 PAM: inactive; TRPC4 block: inactive; TRPC4 sel inh 2: 18.5%*; TRPC4 spec: -30.3%*; HEK293 MPD ctr 2-1: -3.0%*; HEK293 MPD ctr-1: -269.0%*; TRPC6 inh conf: 89.6%*; TRPC6 act conf: inactive
